Assay outcomes (PubChem)
The full list was thinned out, with hits kept by preference.
PTEN del growth: suppresses growth of cells with PTEN deletion | viability, % at 10 µM | 1.2% of 140,000 active | HCT116 PTEN-null viability, CellTiter-Glo, 60 h; hits give low values;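 active = viability at or below a set limit, 4 SD under the median of all tested compounds, cut at about 3.7% in these data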;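 note: PTEN knockout HCT116 line with beta catenin targeted HCT116 as companion control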
HUVEC prolif 384: human endothelial cell proliferation inhibition; HUVEC proliferation, CellTiter-Glo luminescence, 72 h; hits give low values; viability, % at 10 µM (by protocol); 1.1% of 86,000 active;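 active = viability at or below 30%; inactive = viability above 30%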;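 note: 100% = median luminescence of DMSO-only cell control wells on each plate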
Lung fibro prol: blocks proliferation of human lung fibroblasts | 1.1% of 85,000 active | viability, % at 10 µM | LL 47 human lung fibroblast viability, ATP luminescence; hits give low values | AID 719;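 active = viability at or below 50% in the single dose screen; inactive = viability above 50%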;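 note: compound exposure lasted 72 h before the ATP readout; 100% = median luminescence of untreated cell-only wells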
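material = human LL 47 lung fibroblast cells | dosing = compounds added from tenfold dosing solution, 0.1% DMSO final | timing = overnight cell rest, 72 h compound treatment at 37 °C | measured by = CellTiter-Glo luminescence measuring cellular ATP | evaluation = % viability versus median cells-only luminescence | control set = cell-only wells, no compound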
bCat KO growth: beta-catenin-lacking colon tumor cell growth suppression; HCT116 beta-catenin knockout viability, CellTiter-Glo, 60 h; hits give low values; viability, % at 10 µM; 1.5% of 140,000 active; AID 818;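 active = viability at or under a set limit, the compound median less 4 SD, cut at about 6% in these data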;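 note: 0% = Hyamine 1622 control at 20 µM and 100% = untreated cell control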
H69AR inhibit: blocks growth of human H69AR lung tumor cells; AID 598; 6% of 85,000 active; H69AR lung tumor viability, ATP luminescence, 72 h; hits give low values; viability, % at 10 µM;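 active = viability at or below 40%; inactive = viability above 40%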;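 note: multidrug resistant small cell line overexpressing MRP-1 efflux transporter; 100% = mean luminescence of untreated control wells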
An asterisk follows results filed as active; . = not tested or not shown.

SMILES	PTEN del growth	HUVEC prolif 384	Lung fibro prol	bCat KO growth	H69AR inhibit
COC(=O)C(C(=O)OC)C(C[N+](=O)[O-])c1ccc(OC)c(OC)c1 (stereo unspecified)	83.5	.	.	65.2	.
COC(=O)c1c(C)n(-c2ccccc2)c2ccc(O)cc12	39.0	41.7	91.8	51.1	18.7*
CCOc1cc(CN2CCN(C(=O)c3ccco3)CC2)ccc1OC	102.2	94.4	99.0	91.7	85.9
CC(C)Cc1ccc(/C=C/C(=O)NC2CC2)cc1	97.1	.	.	95.3	.
COc1cc(CNc2cc(C)ccc2C)cc(OC)c1OC	83.1	88.5	91.6	81.9	61.9
COC(=O)c1c(C)n(-c2ccc(C)cc2)c2ccc(O)cc12	31.1	26.9*	88.0	40.6	23.0*
COc1ccc(/C=N/NC(=O)COc2ccc(Cl)cc2Cl)cc1Cn1nc(C)cc1C	94.7	.	.	92.4	.
O=C1C(Cl)=C(N2CCOCC2)C(=O)N1c1cccc(Cl)c1	62.9	102.2	.	44.7	0.8*
Cc1ccc(-n2ncc3c(=O)[nH]c(SC(C)C)nc32)cc1	95.0	96.7	93.7	96.0	78.5
Cc1[nH][nH]c(=O)c1C(c1ccc(-c2ccc(Cl)cc2Cl)o1)c1c(C)[nH][nH]c1=O	88.6	.	.	93.2	.
COc1ccc(-c2nn(-c3ccccc3)cc2/C=C(/C#N)C(N)=O)cc1[N+](=O)[O-]	90.0	.	.	95.2	.
CN1C(=O)C(O)(CC(=O)c2ccc(F)cc2)c2cc(Br)ccc21 (stereo unspecified)	14.6	73.1	88.1	14.3	25.2*
O=C(Nc1nc(-c2cccs2)cs1)c1ccc(S(=O)(=O)N2CCCCC2)cc1	49.6	80.0	94.3	55.5	78.0
CCOc1cccc(-c2nnc3sc(-c4ccc(C)cc4)nn23)c1	.	54.2	85.5	.	18.7*
CN(C)CCCNC(=O)c1ccccn1	94.1	94.2	97.8	99.8	91.0
O=C(NC1(C(F)(F)F)Oc2ccccc2O1)N1CCCC1	75.2	65.4	81.5	69.7	27.9*
CC(/C=N\Nc1nnc2c(n1)[nH]c1c(C)cccc12)=C\c1ccco1	2.4*	.	.	2.1*	.
O=C(CN1CCC(NC(=O)c2ccccc2F)CC1)NCc1ccc(F)cc1	86.7	88.8	101.8	90.9	3.2*
Cc1ccc2sc(NNC(=O)c3cc(-c4cccs4)nc4ccccc34)nc2c1C	4.3	.	.	4.8*	.
CCN1C(=O)CC2(C[N+]3(C)CCC2CC3)C1=O (stereo unspecified)	98.7	.	.	101.4	.
CCN(CC(=O)NC(C)C)Cc1nc2sc3c(c2c(=O)[nH]1)CCC3	89.1	87.4	92.8	92.6	37.0*
CCOC(=O)c1c(C)oc2c(CC(=O)c3ccccc3)c(Cl)c(O)c(O)c12	62.6	.	.	55.9	.
c1ccc(-c2cc(-c3nn4c(-c5ccco5)nnc4s3)c3ccccc3n2)cc1	95.7	63.8	51.5	93.8	26.7*
O=C(COC(=O)CCS(=O)(=O)c1ccc(Cl)cc1)NCCc1ccccc1	96.3	.	.	81.6	.
Cc1ccc(C(NC(=O)N2CCOCC2)C(Cl)Cl)cc1F (stereo unspecified)	92.8	.	.	93.7	.
SMILES	PTEN del growth	HUVEC prolif 384	Lung fibro prol	bCat KO growth	H69AR inhibit
Cc1ccc(C(=O)/C=C/c2ccc3c(c2)OCO3)o1	10.5	.	.	7.3	.
S=C(Nc1ccc(Cl)c(Cl)c1)NN1CCOCC1	88.3	.	.	93.1	.
Cc1ccc2nc(-c3ccc(NC(=O)CSc4ccccc4)cc3)[nH]c2c1	7.7	.	.	3.2*	.
O=c1/c(=C/c2ccc([N+](=O)[O-])cc2)sc2n1CCCN=2	14.9	.	.	2.1*	.
CCN1CCN(C(=S)c2ccc([N+](=O)[O-])cc2)CC1	83.0	.	.	86.2	.
Cc1cc2cc(CNC(=S)Nc3ccc(OC(F)(F)F)cc3)ccc2[nH]1	83.3	.	.	81.6	.
Cc1ccc(C(=O)N2CCOCC2)cc1S(=O)(=O)Nc1cccc(C)c1C	95.3	95.3	97.7	90.1	81.2
COc1ccccc1Nc1nnc(SCC(=O)c2cc(C)n(CC3CCCO3)c2C)s1 (stereo unspecified)	87.3	102.5	99.8	93.9	37.8*
O=C(Nc1ccc(Cl)c(-c2nc3ccccc3[nH]2)c1)c1ccc2c(c1)OCO2	62.7	.	.	76.9	.
Cc1ccc(N2C(=N)/C(=C3/Nc4ccccc4S3)C(c3ccccc3)C2=O)cc1 (stereo unspecified)	1.8*	.	.	2.8*	.
COc1ccc(NC(=O)/C(C#N)=C\c2cc(C)n(-c3ccc(Oc4ccc([N+](=O)[O-])cn4)cc3)c2C)cc1	43.1	68.2	62.9	53.7	33.1*
CCN1CCCC1CN(Cc1cc2ccc(C)cc2[nH]c1=O)C(=S)Nc1cccc(OC)c1 (stereo unspecified)	2.5*	.	.	3.5*	.
CCOC(=O)C1=C(N)n2c(s/c(=C\c3ccco3)c2=O)=C(C(=O)OCC)C1c1ccco1 (stereo unspecified)	28.9	28.6*	28.8*	26.6	27.1*
Cc1ccc2cc(CN(CC3CCCO3)S(=O)(=O)c3ccccc3)c3nnnn3c2c1 (stereo unspecified)	76.7	96.3	93.8	70.8	12.2*
O=[N+]([O-])c1ccc(Sc2nnnn2-c2ccccc2)c(Cl)c1	19.3	51.1	43.6*	18.1	5.1*
Cc1ccc(S(=O)(=O)C2C(=O)N(C)C3(C)CC2c2ccccc2O3)cc1C (stereo unspecified)	101.8	.	.	88.9	.
Cc1ccc2nsnc2c1S(=O)(=O)N(Cc1cc2cccc(C)c2[nH]c1=O)CC1CCCO1 (stereo unspecified)	56.6	60.1	90.5	60.4	10.3*
CCOC(=O)C1=C(N)n2c(s/c(=C/c3ccccc3)c2=O)=C(C(=O)OCC)C1c1ccccc1 (stereo unspecified)	53.2	98.6	66.5	33.8	9.5*
CC(CC(=O)Nc1ccccc1C(F)(F)F)c1ccccc1 (stereo unspecified)	93.3	.	.	85.5	.
O=c1oc2ccccc2c(Nc2ccc3ccccc3c2)c1[N+](=O)[O-]	35.1	58.8	90.5	45.5	18.9*
CN(C)CCCN(C(=O)c1sc2ccccc2c1Cl)c1nc2ccc(F)cc2s1	97.7	.	.	102.4	.
CN1CCN(C(c2cccnc2)c2ccc3cccnc3c2O)CC1 (stereo unspecified)	6.8	86.5	86.4	8.2	15.6*
CCc1ccc(N2C(=O)C(Cl)=C(N3CCOCC3)C2=O)cc1	88.5	.	.	94.1	.
Cc1ccc2[nH]c3c(N4CCCCCC4)ncnc3c2c1	9.4	32.2*	78.1	5.1*	41.2
COc1ccc2nc3oc(C(=O)Nc4ccc(OC)c(OC)c4)cc3cc2c1	90.8	105.6	96.6	93.1	77.3
CCOC(=O)C(C(=O)Nc1ccc(C)cc1)C1CCCCC1 (stereo unspecified)	74.5	79.7	88.6	87.2	22.6*
Cc1cc(Nc2ccccc2)nn1C(=O)c1ccc(Br)cc1	102.0	68.9	97.1	99.3	28.7*
